Assay outcomes as filed in PubChem BioAssay.
Only some compounds are listed: those with a hit (about 3.3% of all), similar ones and a draw of the others.
m5-HT2A agonist – agonists of mouse serotonin 5-HT2A receptor (HTR2A); CHO-K1 mHTR2A beta-arrestin complementation, luminescence; percent of 30 µM serotonin response; activation, % at 7.6 µM; 360,000 compounds, 0.66% hits;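 active = activation above a run cutoff, the mean activation of all tested compounds plus 3 SD, cut at about 14% in these data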
M18AAP inhibitor – PfM18AAP enzyme inhibition | recombinant PfM18AAP, H-Glu-NHMec fluorogenic cleavage | inhibition, % at 7.35 µM | 290,000 compounds, 1.2% hits | AID 1822;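 active = inhibition above the campaign mean inhibition over all tested compounds plus 3 SD, cut at about 28% in these data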
Hep lipid drop – modulators of hepatic lipid droplet formation; inhibition, % at 6.5 µM; AML12 mouse hepatocytes, oleate lipid droplets, BODIPY imaging; 240,000 compounds, 0.4% hits;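 active = lipid droplet intensity inhibited by at least 50%, with more than 500 cells counted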
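Assay system: AML12 hepatocytes (mouse); Probe or stimulus: oleic acid at 100 µM to induce lipid droplet formation; Dosing: compound at 6.5 µM only; Schedule: compound with oleate, overnight; Detection: fluorescence imaging, 20x objective, two fields per well; Measure: % inhibition of lipid droplet signal.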
Arr AP2 block – inhibitors of human beta-arrestin and AP2 interaction | 340,000 compounds, 0.31% hits | inhibition, % at 10 µM | AID 504490 | FITC-arrestin peptide / GST-AP2 beads, flow cytometry; AP2 beta2 appendage carries R879A mutation;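 active = inhibition above a set limit, near 3 SD of compounds lacking own fluorescence, cut at about 54% in these data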
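System: GST-AP2 R879A glutathione beads. Medium: PBS with 0.05% Tween 20 and 0.1% BSA. Also added: FITC-arrestin peptide, 50 nM. Incubation: 12 min plus 1 h, RT. Measured by: high-throughput flow cytometry of beads, ex 488, em 535 nm. Evaluation: percent drop in bead-associated FITC signal.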
HGIII-sPLA2 inh – Inhibits HGIII-sPLA2 liposome hydrolysis, primary screen. Q9NZ20. QFRET BODIPY PC-A2 liposome hydrolysis, fluorescence. inhibition, % at 12.2 µM. 370,000 compounds, 0.56% hits. AID 743126;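 active = inhibition above mean plus 3 SD of compounds lying within the high and low control bounds, cut at about 19% in these data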
CendR NRP1 mod – modulators of CendR peptide binding to human neuropilin-1; FAM-RPARPAR peptide binding to NRP-1, fluorescence polarization; inhibition, % at 25 µM; O14786; 360,000 compounds, 0.85% hits;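 active = inhibition or corrected inhibition above about 18%, plus a signal ratio from 0.5 to 1.5, limit read from the data, passing the limit was not always enough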
Target sequence (O14786 whole entry, looked up): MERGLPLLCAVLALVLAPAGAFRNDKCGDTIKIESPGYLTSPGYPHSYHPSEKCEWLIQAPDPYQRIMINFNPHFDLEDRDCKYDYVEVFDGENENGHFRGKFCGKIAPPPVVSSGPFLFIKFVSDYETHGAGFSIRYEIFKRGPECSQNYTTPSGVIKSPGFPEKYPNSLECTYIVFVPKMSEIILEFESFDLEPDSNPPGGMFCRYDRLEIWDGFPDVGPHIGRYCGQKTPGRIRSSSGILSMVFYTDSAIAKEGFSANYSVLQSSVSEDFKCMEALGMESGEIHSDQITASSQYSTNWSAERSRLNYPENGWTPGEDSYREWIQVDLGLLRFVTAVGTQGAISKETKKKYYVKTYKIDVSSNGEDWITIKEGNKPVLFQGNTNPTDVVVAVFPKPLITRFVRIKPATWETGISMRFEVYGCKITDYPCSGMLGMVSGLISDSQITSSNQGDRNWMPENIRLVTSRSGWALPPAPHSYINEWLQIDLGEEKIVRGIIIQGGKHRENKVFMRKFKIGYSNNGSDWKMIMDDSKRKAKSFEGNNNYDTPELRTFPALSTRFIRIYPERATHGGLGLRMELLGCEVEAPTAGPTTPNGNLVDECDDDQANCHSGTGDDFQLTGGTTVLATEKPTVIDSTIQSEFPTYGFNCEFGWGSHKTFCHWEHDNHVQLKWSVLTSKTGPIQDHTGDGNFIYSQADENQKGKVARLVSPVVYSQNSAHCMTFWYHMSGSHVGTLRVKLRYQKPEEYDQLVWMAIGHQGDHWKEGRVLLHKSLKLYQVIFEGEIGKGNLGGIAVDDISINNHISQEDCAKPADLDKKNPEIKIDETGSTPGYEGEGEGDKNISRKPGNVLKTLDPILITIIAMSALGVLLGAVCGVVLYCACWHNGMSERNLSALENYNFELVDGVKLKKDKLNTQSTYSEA
Hits are given with their value; 0 = inactive; - = not tested or not shown.

SMILES | m5-HT2A agonist | M18AAP inhibitor | Hep lipid drop | Arr AP2 block | HGIII-sPLA2 inh | CendR NRP1 mod
NC(=O)[C@H]1CC2(CC(c3cccc(NC(=O)CC(c4ccccc4)c4ccccc4)c3)=NO2)CN1C(=O)C(c1ccccc1)c1ccccc1 (stereo partly drawn) | 0 | - | 0 | 0 | 0 | 30.3
COc1ccc2c(CC(=O)N3CCc4ccccc43)coc2c1 | 0 | 0 | 0 | 0 | 0 | 0
O=C1NC[C@@H](CCCCN2C[C@H](Cc3ccccc3)N(CCc3ccc(O)cc3)C(=O)C2=O)N(Cc2ccccc2)C1=O | 0 | - | - | - | 0 | 18
CS(=O)(=O)N1CCN(CC2CC3C=CC2C3)CC1 (stereo not drawn) | 0 | 0 | 0 | 0 | 0 | 0
C=C(C)COc1ccc(-c2[nH]ncc2-c2ccccc2)c(O)c1 | 0 | 0 | - | 0 | 0 | 25
COc1ccc(NC(=O)C2Cc3ccccc3CN2C(=O)c2ccccc2)cn1 (stereo not drawn) | 0 | 0 | 0 | 0 | 0 | 25.1
CCC(C)[C@H](NC(=O)[C@H](CC(C)C)NC(=O)OC(C)(C)C)C(=O)N[C@@H](Cc1ccccc1)C(=O)OC (stereo partly drawn) | - | - | - | - | 0 | -
CCOC(=O)N/N=C/c1cc(OC)c(O)c(OC)c1 | 0 | 0 | 0 | 0 | 0 | 0
COc1cc(CN2C[C@@H](CO)O[C@@H](n3cnc4c(NC5CCCC5)ncnc43)C2)cc(OC)c1OC | 0 | - | - | - | 0 | 0
CC(C)n1c(NCCO)nc2ccccc21 | 0 | 0 | 0 | 0 | 0 | 25.8
COP(=O)(OC)c1ccc(NCc2cc(O)ccc2O)cc1 | 0 | - | - | 0 | 0 | 0
COc1ccc(C(=O)N/N=C/c2c[nH]c3ccccc23)cc1 | 0 | 0 | 0 | 0 | 0 | 0
CC(C)(C)c1ccc(/C=N/N2C(=O)CSC2=S)cc1 | 0 | 31 | 0 | 0 | 0 | 0
CCOc1c(O)ccc(/C=C2\SC(=S)NC2=O)c1[N+](=O)[O-] | 0 | 37.0 | 0 | 0 | 0 | 0
COc1cc2oc(-c3ccc(O)cc3)cc(=O)c2c(OC)c1O | 0 | 33.0 | 0 | 0 | 0 | 0
O=C(C1=C(O)C(=O)N(CCCn2ccnc2)C1c1ccccc1)c1ccco1 (stereo not drawn) | 0 | 0 | 0 | 0 | - | 0
CCCN1CCN(C(=O)CCCNC(=O)Cn2cnc3sc(C)c(C)c3c2=O)CC1 | 0 | 0 | - | 0 | 0 | 26
CCOc1ccc(N)c(SSc2cc(OCC)ccc2N)c1 | 0 | 43 | 0 | 0 | 0 | 0
COC(=O)[C@]12C[C@H](CC(=O)NCc3cccc(C(F)(F)F)c3)C(=O)N(Cc3cccc4ccccc34)C1=C[C@H](C1CCCC1)O[C@@H]2C | - | - | - | - | 0 | -
N[C@@H](Cc1ccc(O)cc1)c1nnc([C@H](CO)NC(=O)C2CCNCC2)o1 | 0 | 0 | 0 | 0 | 0 | 22
Nc1nc2c(ncn2C2CCCC2)c(=O)[nH]1 | 0 | - | - | 0 | 0 | 0
O=C(NCc1ccccc1)c1cc(C2COCCN2S(=O)(=O)c2ccccc2)on1 (stereo not drawn) | 0 | - | - | - | 0 | 0
Cc1occc1C(=O)Nc1ccc(Br)cc1F | 0 | 0 | 0 | 0 | 0 | 0
C=CCn1c(SCc2ccc(Cl)cc2)nc2c1c(=O)[nH]c(=O)n2C | 0 | 0 | - | 0 | 0 | 25.6
CCOC(=O)c1c(C)[nH]c(C2=NNC(=NC3CC3)SC2)c1C | 0 | 44 | 0 | 0 | - | 0
SMILES | m5-HT2A agonist | M18AAP inhibitor | Hep lipid drop | Arr AP2 block | HGIII-sPLA2 inh | CendR NRP1 mod
O=C(NC(=S)Nc1cccc(NC(=S)NC(=O)c2ccco2)n1)c1ccco1 | 0 | 0 | 0 | 0 | 0 | 0
CCN(CC(=O)Nc1ccc(OC)c(OC)c1)S(=O)(=O)c1ccc(C)cc1 | 0 | 0 | 0 | 0 | 0 | 0
COc1cc(C2CC(=O)Oc3c(C(CCN4CCCC(C)C4)c4ccc(N(C)C)cc4)c(OC)cc(OC)c32)cc(OC)c1OC (stereo not drawn) | 0 | - | 0 | 0 | 0 | 25
O=S1(=O)c2ccc(Br)cc2OC[C@@H](Cc2ccccc2)N1Cc1cn(CCC2OCCCO2)nn1 | - | - | - | - | 0 | -
O=C(CC[C@H]1O[C@@H](n2cnc3c(NC(=O)c4ccccc4)ncnc32)[C@H](O)[C@@H]1O)NCC(F)(F)F | 0 | - | - | - | 0 | 20
CC(C)(C)c1ccc(C(=O)N2CCC2(C)C(=O)Nc2cccc(C#N)c2)cc1 (stereo not drawn) | 0 | - | - | - | 0 | 0
CCC(=O)N1CCCC1(C)C(=O)Nc1ccc(C)c(C)c1 (stereo not drawn) | 0 | - | - | - | 0 | 0
COc1ccccc1-c1noc(Cn2cc(S(=O)(=O)N3CCCC3)ccc2=O)n1 | 0 | - | - | 0 | 0 | 18
C[N+](C)(CC#Cc1ccccc1)CC(=O)c1ccc(Cl)cc1 | 0 | 0 | 0 | 0 | 0 | 0
Cc1cccc(N2CCN(C(=O)c3cccc(NC4=NC5CS(=O)(=O)CC5S4)c3)CC2)c1C (stereo not drawn) | 0 | 0 | 0 | 0 | 0 | 0
COc1ccc(C(=O)C2CC2c2ccc3c(c2)OCO3)cc1 (stereo not drawn) | 0 | 0 | 0 | 0 | 0 | 28
COc1ccc2ccccc2c1/C=N/Nc1ccc(Cl)c(C(=O)O)c1 | 0 | 0 | 0 | 0 | 0 | 0
Cc1ccc2nc(-c3ccc(F)cc3)c(Cc3ccccc3C(F)(F)F)n2c1 | 0 | - | - | - | 0 | 0
CCCCCCCCN1C(=O)N2Cc3ccc(C)cc3C2CS1(=O)=O (stereo not drawn) | - | - | - | - | 0 | -
Cc1ccccc1-c1cnc(C(O)c2ccc(F)c(F)c2)[nH]1 (stereo not drawn) | 0 | - | - | - | 0 | 23
Cc1ccc(NC(=S)NCc2ccc3c(c2)OCO3)cc1 | 0 | 0 | 0 | 0 | 0 | 0
CCCOC1CCCN(C(=O)c2ccc3oc(C(C)C)nc3c2)C1 (stereo not drawn) | 0 | 0 | 0 | 0 | 0 | 0
CCC1(CC)NC(=O)N(CC(=O)OCC(=O)Nc2cc(OC)ccc2OC)C1=O | 0 | - | - | 0 | 0 | 24.2
CCc1ccc(C(=O)/C=C2\Sc3ccccc3NC2=O)cc1 | 0 | 0 | 0 | 0 | 41 | 0
CCN(CC)C(=O)[C@H]1C[C@H](CC(=O)NCCN2CCOCC2)C(=O)N2CCc3c([nH]c4cc(CCC(=O)N(C)C)ccc34)[C@]12C | 0 | - | - | 0 | 0 | 0
COCc1cc(N2CCN(C(=O)OC(C)(C)C)C[C@H]2C)ccc1N1CCN(Cc2ccccc2)[C@H](C)C1 | - | - | - | - | 0 | -
O=c1cnnc(N/N=C/c2cccs2)[nH]1 | 0 | 30 | 0 | 0 | 0 | 0
COC(=O)C1=C(C)N(Cc2ccccc2C(F)(F)F)C(=NCc2ccc(OC)cc2)NC1c1ccccc1C(F)(F)F (stereo not drawn) | - | - | - | - | 0 | -
CN1CCC(N(C)C(=O)c2cc(S(=O)(=O)N(C)c3ccccc3)ccc2Cl)CC1 | 0 | - | - | 0 | 0 | 0
Oc1c(C(Nc2nc3ccccc3s2)c2ccco2)ccc2cccnc12 (stereo not drawn) | 0 | 0 | - | 0 | 34 | 0
O=C(OCc1ccccc1)c1ccc(NCc2cc(O)ccc2O)cc1 | 0 | - | - | 0 | 26 | 0
CC1CCCC(NC(=O)CCC(=O)c2ccc(F)cc2)C1C (stereo not drawn) | 0 | 0 | 0 | 0 | 0 | 26
